Drawing on ChEMBL document CHEMBL1914430, “Synthesis of some new 1,3,5-trisubstituted pyrazolines bearing benzene sulfonamide as anticancer and anti-inflammatory agents” (Bioorg Med Chem Lett, 2011), this text covers inhibition in vivo and Activity for four molecules.

What all share (type): functional
Test [1] has as its system Rattus norvegicus. In words: Antiinflammatory activity in Wistar rat assessed as inhibition of carrageenan-induced hind paw edema at 20 mg/kg, po administered 30 mins before carrageenan challenge measured after 3 hrs by plethysmometer. Summed up:
(§1)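 Wistar rats of either sex, 150–175 g, fasted 16 h, n = 6 per group. Compound given orally at 20 mg/kg as a suspension in 1% CMC in water (10 mL/kg); controls got vehicle only. After 30 min, 0.1 mL of 1% carrageenan in saline was injected subplantar into the left hind paw. Paw volume was measured by plethysmometer at 0, 3 and 5 h. Inhibition = (1 − Vt/Vc) × 100, reported as mean ± SEM.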

Test [2] has as its system Rattus norvegicus. Briefly: Antiinflammatory activity in Wistar rat assessed as inhibition of carrageenan-induced hind paw edema at 20 mg/kg, po administered 30 mins before carrageenan challenge measured after 5 hrs by plethysmometer. Summed up: as §1
Background: The carrageenan paw model is a standard test of acute inflammation.

The test system of the next test is RPMI-8226. In words: Anticancer activity against human RPMI8226 cells assessed as cellular growth at 10 uM. Summed up:
(§2)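 Primary single-dose screen at 10⁻⁵ M, run under the NCI Drug Evaluation Branch protocol against the full panel of about 60 human tumour lines. The lines come from leukaemia, melanoma, lung, colon, CNS, ovarian, renal, prostate and breast cancers. Read-out is cellular growth.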

The next test relates to A549. In words: Anticancer activity against human A549 cells assessed as cellular growth at 10 uM. Summed up: (§3)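 Primary one-dose screen at 10⁻⁵ M, run per the NCI Drug Evaluation Branch protocol on the full panel of about 60 human tumor lines. The panel covers nine cancer types: leukemia, melanoma, lung, colon, CNS, ovarian, renal, prostate and breast.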
The test system of a further test is EKVX. In words: Anticancer activity against human EKVX cells assessed as cellular growth at 10 uM. Summed up: as §3
The test system of a further test is HOP-62. Briefly: Anticancer activity against human HOP62 cells assessed as cellular growth at 10 uM. Summed up:
as §3

The test system of another test is HOP-92. Briefly: Anticancer activity against human HOP92 cells assessed as cellular growth at 10 uM. Summed up: as §3
A further test relates to NCI-H226. Briefly: Anticancer activity against human NCI-H226 cells assessed as cellular growth at 10 uM. Summed up: as §2
In another test the test system is NCI-H23. In words: Anticancer activity against human NCI-H23 cells assessed as cellular growth at 10 uM. Summed up:
as §2

The test system of another test is NCI-H322M. Briefly: Anticancer activity against human NCI-H322M cells assessed as cellular growth at 10 uM. Summed up: as §2
The next test has as its system NCI-H460. In words: Anticancer activity against human NCI-H460 cells assessed as cellular growth at 10 uM. Summed up: as §2
The test system of a further test is NCI-H522. Briefly: Anticancer activity against human NCI-H522 cells assessed as cellular growth at 10 uM. Summed up:
as §2

The subject of a further test is COLO 205. Briefly: Anticancer activity against human COLO205 cells assessed as cellular growth at 10 uM. Summed up: as §3
For a further test, the system named is HCC 2998. In words: Anticancer activity against human HCC2998 cells assessed as cellular growth at 10 uM. Summed up: as §3
For a further test, the system named is HCT-116. In words: Anticancer activity against human HCT116 cells assessed as cellular growth at 10 uM. Summed up: as §3
Another test concerns HCT-15. Briefly: Anticancer activity against human HCT15 cells assessed as cellular growth at 10 uM. Summed up: as §3
In another test the test system is HT-29. Briefly: Anticancer activity against human HT-29 cells assessed as cellular growth at 10 uM. Summed up: as §3
For the next test, the system named is KM12. In words: Anticancer activity against human KM12 cells assessed as cellular growth at 10 uM. Summed up: as §3
The test system of another test is SW-620. In words: Anticancer activity against human SW620 cells assessed as cellular growth at 10 uM. Summed up: (§4)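 NCI primary one-dose screen at 10⁻⁵ M against the ~60 human tumour cell line panel (leukemia, melanoma, lung, colon, CNS, ovarian, renal, prostate, breast). Read-out is cellular growth.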
For a further test, the system named is SF-268. Briefly: Anticancer activity against human SF268 cells assessed as cellular growth at 10 uM. Summed up: as §2
A further test deals with SF-295. In words: Anticancer activity against human SF295 cells assessed as cellular growth at 10 uM. Summed up: as §2
The next test concerns SF-539. Briefly: Anticancer activity against human SF539 cells assessed as cellular growth at 10 uM. Summed up:
as §2

Another test has as its system SNB-19. Briefly: Anticancer activity against human SNB19 cells assessed as cellular growth at 10 uM. Summed up: as §2
In another test the test system is SNB-75. Briefly: Anticancer activity against human SNB75 cells assessed as cellular growth at 10 uM. Summed up: as §2
The test system of another test is U-251. In words: Anticancer activity against human U251 cells assessed as cellular growth at 10 uM. Summed up: as §4
Another test concerns LOX IMVI. Briefly: Anticancer activity against human LOXIMVI cells assessed as cellular growth at 10 uM. Summed up:
as §3

In the next test the test system is Malme-3M. In words: Anticancer activity against human MALME-3M cells assessed as cellular growth at 10 uM. Summed up: as §3
The next test deals with M14. Briefly: Anticancer activity against human M14 cells assessed as cellular growth at 10 uM. Summed up: as §3
In the next test the test system is MDA-MB-435. Briefly: Anticancer activity against human MDA-MB-435 cells assessed as cellular growth at 10 uM. Summed up: as §3
A further test has as its system SK-MEL-2. In words: Anticancer activity against human SK-MEL-2 cells assessed as cellular growth at 10 uM. Summed up:
as §2

The next test deals with SK-MEL-28. In words: Anticancer activity against human SK-MEL-28 cells assessed as cellular growth at 10 uM. Summed up:
as §2

In the next test the test system is SK-MEL-5. Briefly: Anticancer activity against human SK-MEL-5 cells assessed as cellular growth at 10 uM. Summed up: as §2
A further test deals with UACC-257. Briefly: Anticancer activity against human UACC257 cells assessed as cellular growth at 10 uM. Summed up:
as §4

A further test relates to UACC-62. In words: Anticancer activity against human UACC62 cells assessed as cellular growth at 10 uM. Summed up: as §4
For another test, the system named is IGROV-1. Briefly: Anticancer activity against human IGROV1 cells assessed as cellular growth at 10 uM. Summed up: as §3
A further test concerns OVCAR-3. Briefly: Anticancer activity against human OVCAR3 cells assessed as cellular growth at 10 uM. Summed up:
as §2

The test system of another test is OVCAR-4. Briefly: Anticancer activity against human OVCAR4 cells assessed as cellular growth at 10 uM. Summed up: as §2
The subject of a further test is OVCAR-5. In words: Anticancer activity against human OVCAR5 cells assessed as cellular growth at 10 uM. Summed up:
as §2

The next test deals with OVCAR-8. Briefly: Anticancer activity against human OVCAR8 cells assessed as cellular growth at 10 uM. Summed up: as §2
Another test has as its system NCI/ADR-RES. Briefly: Anticancer activity against human NCI/ADR-RES cells assessed as cellular growth at 10 uM. Summed up: as §2
A further test concerns SK-OV-3. In words: Anticancer activity against human SKOV3 cells assessed as cellular growth at 10 uM. Summed up:
as §2

A further test has as its system 786-0. Briefly: Anticancer activity against human 786-0 cells assessed as cellular growth at 10 uM. Summed up:
as §3

The subject of a further test is A498. In words: Anticancer activity against human A498 cells assessed as cellular growth at 10 uM. Summed up: as §3
In another test the test system is ACHN. Briefly: Anticancer activity against human ACHN cells assessed as cellular growth at 10 uM. Summed up: as §3
Another test has as its system RXF 393. Briefly: Anticancer activity against human RXF393 cells assessed as cellular growth at 10 uM. Summed up:
as §2

A further test has as its system TK-10. Briefly: Anticancer activity against human TK10 cells assessed as cellular growth at 10 uM. Summed up:
as §4

For another test, the system named is UO-31. Briefly: Anticancer activity against human UO31 cells assessed as cellular growth at 10 uM. Summed up:
as §4

The next test has as its system PC-3. In words: Anticancer activity against human PC3 cells assessed as cellular growth at 10 uM. Summed up:
as §2

The next test has as its system DU-145. Briefly: Anticancer activity against human DU145 cells assessed as cellular growth at 10 uM. Summed up:
as §3

A further test has as its system MCF7. In words: Anticancer activity against human MCF7 cells assessed as cellular growth at 10 uM. Summed up: as §3
Another test deals with MDA-MB-231. In words: Anticancer activity against human MDA-MB-231 cells assessed as cellular growth at 10 uM. Summed up: as §3
The nature of test [3]: Anticancer activity against human Hs 578T cells assessed as cellular growth at 10 uM. Summed up: as §3
In a further test the test system is BT-549. Briefly: Anticancer activity against human BT549 cells assessed as cellular growth at 10 uM. Summed up:
as §3

Another test deals with T47D. Briefly: Anticancer activity against human T47D cells assessed as cellular growth at 10 uM. Summed up:
as §4

Another test relates to MDA-MB-468. In words: Anticancer activity against human MDA-MB-468 cells assessed as cellular growth at 10 uM. Summed up:
as §2

In another test the test system is SN12C. In words: Anticancer activity against human SN12C cells assessed as cellular growth at 10 uM. Summed up:
as §2

Structures are written as SMILES.

With `Cc1ccc(-c2cc(C(F)(F)F)nn2-c2ccc(S(N)(=O)=O)cc2)cc1` [CELECOXIB], the inhibition in vivo at 20 mg/kg in the test with Rattus norvegicus [1] came to 82.6%; with Rattus norvegicus [2], 85.7%.

Turning to `Cc1cc(O)c(C2=NN(c3ccc(S(N)(=O)=O)cc3)C(c3ccccc3)C2)cc1Cl` (configuration not stated), the inhibition in vivo at 20 mg/kg in the test with Rattus norvegicus [1] was 47.4%; in the test with Rattus norvegicus [2], 60.3%.

Consider `COc1cc(C)c(Cl)cc1C1=NN(c2ccc(S(N)(=O)=O)cc2)C(c2ccccc2)C1` (configuration not stated), for which the inhibition in vivo at 20 mg/kg came to 55.3% in the test on Rattus norvegicus [1] and 59.5% with Rattus norvegicus [2].

In the case of `COc1ccc(C2CC(c3cc(Cl)c(C)cc3OC)=NN2c2ccc(S(N)(=O)=O)cc2)cc1OC` (configuration not stated), the figures for the inhibition in vivo at 20 mg/kg in the test on Rattus norvegicus [1] and with Rattus norvegicus [2] were 31.6% and 47.6%, respectively. Also, the Activity in the test with RPMI-8226 stood at 90.96%; with A549 it was 73.23%; with EKVX, 80.65%; in the test with HOP-62, 87.79%; with HOP-92 it was 101.2%; in the test on NCI-H226, 81.27%. The Activity in the test with NCI-H23 is reported as 75.79%; in the test on NCI-H322M, 103.5%; in the test with NCI-H460 it was 89.78%; in the test on NCI-H522, 74.33%; in the test on COLO 205 it was 101.3%; in the test with HCC 2998, 99.94%. In addition, the Activity amounted to 56.66% in the test on HCT-116; 75.93% in the test on HCT-15; 78.73% with HT-29; 91.8% in the test on KM12; 93.6% in the test on SW-620; 90.07% with SF-268. Further, the Activity with SF-295 is given as 122.81%; in the test on SF-539, 102.69%; with SNB-19, 100.7%; in the test with SNB-75, 83.56%; in the test with U-251, 78.37%; in the test with LOX IMVI it was 77.92%. Further, the Activity with Malme-3M was 101.32%; in the test on M14, 81.83%; in the test with MDA-MB-435 it was 95.83%; with SK-MEL-2 it was 95.75%; with SK-MEL-28, 108.41%; with SK-MEL-5, 84.63%. For the same molecule, the Activity in the test with UACC-257 was found to be 87.16%; in the test on UACC-62 it was 65.06%; in the test with IGROV-1, 79.08%; in the test on OVCAR-3 it was 103.3%; with OVCAR-4 it was 87.79%; in the test on OVCAR-5, 70.62%. Moreover, the Activity in the test with OVCAR-8 worked out at 73.83%; with NCI/ADR-RES, 77.18%; with SK-OV-3, 116.37%; in the test on 786-0, 92.29%; in the test with A498, 111.51%; with ACHN, 83.96%. In addition, the Activity in the test with RXF 393 stood at 77.69%; in the test with TK-10, 112.95%; with UO-31, 59.09%; in the test with PC-3 it was 52.25%; in the test on DU-145, 105.76%; in the test on MCF7, 80.37%. Besides, the Activity in the test on MDA-MB-231 was 84.64%; in test [3] it was 100.69%; with BT-549, 83.23%; in the test on T47D it was 77.03%; with MDA-MB-468, 94.62%; with SN12C, 87.41%.

The inhibition in vivo is the share of the control response that was lost under treatment.
